Drawing on ChEMBL document CHEMBL4422612, “Small Molecule Inhibitor that Stabilizes the Autoinhibited Conformation of the Oncogenic Tyrosine Phosphatase SHP2” (J Med Chem, 2019), this text covers inhibition for nine compounds.

Structures are written as SMILES. Activity calls are given as the source filed them. No cut-off for these calls is given here.

For the experiment, the target named is T1, Tyrosine-protein phosphatase non-receptor type 11 (Homo sapiens) (UniProt Q06124).
T1 sequence (whole entry): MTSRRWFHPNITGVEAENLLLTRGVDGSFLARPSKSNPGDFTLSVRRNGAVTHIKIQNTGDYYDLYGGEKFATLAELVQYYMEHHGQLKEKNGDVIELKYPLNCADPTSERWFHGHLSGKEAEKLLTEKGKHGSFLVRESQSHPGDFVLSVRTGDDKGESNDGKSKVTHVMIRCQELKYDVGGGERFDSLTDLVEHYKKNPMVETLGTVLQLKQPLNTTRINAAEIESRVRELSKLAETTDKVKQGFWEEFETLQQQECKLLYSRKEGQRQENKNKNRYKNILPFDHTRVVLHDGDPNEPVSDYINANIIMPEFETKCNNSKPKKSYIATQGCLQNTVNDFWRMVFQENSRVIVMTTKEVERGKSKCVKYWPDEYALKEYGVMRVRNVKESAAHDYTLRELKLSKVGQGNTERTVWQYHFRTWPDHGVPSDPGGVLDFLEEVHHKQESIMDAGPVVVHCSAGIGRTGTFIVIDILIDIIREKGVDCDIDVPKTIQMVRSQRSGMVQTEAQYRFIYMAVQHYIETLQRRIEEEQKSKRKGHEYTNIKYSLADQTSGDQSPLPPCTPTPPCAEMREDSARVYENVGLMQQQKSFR
Put plainly: Inhibition of wild type recombinant human SHP2 at 50 uM using H-Glu-Phe-pTyr-Ala-Glu-Val-Gly-Arg-Ser-Pro-Pro-Asp-Pro-Ala-Lys as substrate preincubated for 30 mins followed by substrate addition and measured after 30 mins by Malachite Green-reagent based assay. The method, boiled down: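 Full-length SHP2 or SHP1 (0.1 µg) preincubated with compound 30 min at room temperature in 25 mM Tris-HCl pH 7.4, 50 mM NaCl, 5 mM DTT, 2.5 mM EDTA. Phospho-peptide substrate added to 50 µM final; 30 min at 30 °C. Released phosphate read by Malachite Green at OD620. IC50 from six concentrations; three experiments.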

For `C=CCOc1cc(O)c(C(=O)/C=C/c2ccc(Cl)cc2Cl)cc1CN1CCC(O)CC1`, the inhibition result is “Active”.

Take `CCOc1cc(O)c(C(=O)/C=C/c2ccc(OC)cc2)cc1CN1CCCCC1`: the inhibition entry was “Active”.

As for `CCOc1cc(O)c(C(=O)/C=C/c2ccc(Cl)cc2Cl)cc1CN(CC)CC`, the inhibition entry is “Active”.

Consider `CCOc1cc(O)c(C(=O)/C=C/c2ccc(Cl)cc2Cl)cc1CN1CCNCC1C` (centres undefined), for which the inhibition entry was “Active”.

For the compound `CCOc1cc(O)c(C(=O)/C=C/c2ccc(Cl)cc2Cl)cc1CN1CCC(O)CC1`, the inhibition entry was “Active”.

For the compound `CCOc1cc(O)c(C(=O)/C=C/c2ccc(Cl)cc2Cl)cc1CN1C[C@@H](O)C[C@@H]1C(C)=O`, the inhibition result is “Active”.

In the case of `CCOc1cc(O)c(C(=O)/C=C/c2ccc(Cl)cc2Cl)cc1CN1CCCCC1`, the inhibition result was “Active”.

On to `CCOc1cc(O)c(C(=O)/C=C/c2ccc(Cl)cc2)cc1CN1CCCC1`, for which the inhibition entry is “Active”.

On to `C=CCOc1cc(O)c(C(=O)/C=C/c2ccc(Cl)cc2Cl)cc1CN1CCCCC1`, for which the inhibition result was “Active”.
